Screening results as filed in PubChem BioAssay.
Only some compounds are listed: those with a hit (about 2.9% of all), similar ones and a draw of the others.
Beta2AR agonist = beta2AR agonists driving receptor internalization, primary screen, cell-based, FAP fluorogen, flow cytometry | hit rate 0.43% among 340,000 | response, % (concentration not given with the values) | Am2.2-beta2AR cells;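 active = response above a set limit, near 3 SD of response in nonfluorescent compounds, cut at about 42% in these data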
ATG4B inhibitor = ATG4B protease inhibitors, primary screen, biochemical, fluorescence, uHTS | ATG4B cleavage of LC3-PLA2, NBD-HPC fluorescence, 1 h | inhibition, % at 8.33 µM | hit rate 0.51% among 340,000; in the data active = inhibition above about 40%
MEKK3 PB1 HTS = modulators of MEKK3-MEK5 PB1 binding, primary screen, biochemical, wildtype MEKK3, multiplex bead flow cytometry, Alexa488-MEK5; Mitogen-activated protein kinase kinase kinase 3 (Homo sapiens), Q99759; bead-based flow cytometry, Alexa488-MEK5 binding to MEKK3; actives lie on both sides; 0 = blocked by unlabeled MEK5, 100 = vehicle; binding response (% of control), % at 10 µM; hit rate 1.4% among 290,000; AID 1529, 2009;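 active = binding response more than 3 SD above or below the average of its plate-row segment, actives on both sides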;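 note: Alexa488 bead fluorescence after subtracting the streptavidin-only scavenger bead signal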
Target sequence (Q99759 whole entry, looked up): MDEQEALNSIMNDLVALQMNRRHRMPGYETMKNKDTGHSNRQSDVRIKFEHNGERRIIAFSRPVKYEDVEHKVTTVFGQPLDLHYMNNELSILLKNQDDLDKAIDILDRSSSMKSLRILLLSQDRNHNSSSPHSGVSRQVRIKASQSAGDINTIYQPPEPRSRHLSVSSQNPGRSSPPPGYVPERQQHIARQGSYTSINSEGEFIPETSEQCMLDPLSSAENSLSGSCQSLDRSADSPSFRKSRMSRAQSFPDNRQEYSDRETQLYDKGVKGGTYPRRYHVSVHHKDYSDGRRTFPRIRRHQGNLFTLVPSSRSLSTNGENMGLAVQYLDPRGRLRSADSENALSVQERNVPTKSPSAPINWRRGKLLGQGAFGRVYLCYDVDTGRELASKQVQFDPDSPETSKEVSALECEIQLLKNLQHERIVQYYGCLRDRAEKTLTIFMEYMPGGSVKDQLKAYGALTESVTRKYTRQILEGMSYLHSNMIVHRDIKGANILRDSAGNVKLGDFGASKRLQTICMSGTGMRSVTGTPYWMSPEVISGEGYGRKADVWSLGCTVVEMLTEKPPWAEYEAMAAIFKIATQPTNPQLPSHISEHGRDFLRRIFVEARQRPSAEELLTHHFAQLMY
Dynein cargo inh = inhibitors of GR-EGFP nuclear translocation, primary screen, dynein cargo transport inhibitor project, imaging, high-content, 3617.4 mouse cells | AID 1381, 2008 | z-score, hits read low | test concentration mostly 20 µM; stimulated with dexamethasone, 1 µM; hits give low values | hit rate 0.47% among 220,000;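 active = plate z-score of nuclear minus cytoplasmic receptor signal below a set negative limit, without overly bright fluorescence or cell loss, cut at about -3.5 in these data, passing the limit was not always enough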;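 note: z-score of nuclear minus cytoplasmic ring GR-EGFP intensity difference per well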
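Also added – dexamethasone, 1.0 µM final · Buffer or medium – tet-free, stripped-serum medium · Schedule – induction 48 h, compound 1 h, agonist 30 min · Detection – formaldehyde fixation, Hoechst nuclear stain, 10x automated fluorescence imaging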
MEKK2 WT-MEK5 = modulators of MEK5 binding to wildtype MEKK2, primary screen, biochemical, multiplex bead flow cytometry, Alexa488-MEK5 | Mitogen-activated protein kinase kinase kinase 2 (Homo sapiens), Q9Y2U5 | Alexa488-MEK5 binding to MEKK2 WT; actives lie on both sides | binding response (% of control), % at 10 µM | hit rate 1.1% among 290,000 | AID 1531, 2009; in the data active = binding response below about 67% or above about 130%
MEKK2mut PB1 HTS = MEK5 binding signal on mutant MEKK2 PB1, primary screen, biochemical, multiplex bead flow cytometry, Alexa488-MEK5; Alexa488-MEK5 binding to MEKK2 mutant; percent response, % at 10 µM; hit rate 0.35% among 290,000; AID 1530, 2009; in the data active = percent response above about 24%, passing the limit was not always enough
ATG4B conf = ATG4B protease inhibitors, retest, confirmation, biochemical, fluorescence, single concentration; hit rate 92% among 320; inhibition, % at 8.33 µM; AID 504757, 2011; shares compounds with ATG4B inhibitor; ATG4B protease fluorescent substrate cleavage assay; in the data active = inhibition above about 39%
PLA2 counter = PLA2 enzyme inhibition, counter-screen for ATG4B inhibitor project, biochemical, single concentration, uHTS hits; shares compounds with ATG4B inhibitor; purified PLA2, NBD-C6-HPC fluorescence, 45 min; inhibition, % at 8.33 µM; hit rate 66% among 1,600; in the data active = inhibition above about 50%
An asterisk follows results filed as active.

For Cc1nn(C)c(Cl)c1CN1CCC(CO)(CCOc2ccccc2)CC1 the results were Beta2AR agonist 0.6, ATG4B inhibitor 9.8, MEKK3 PB1 HTS 96.0, Dynein cargo inh -0.825, MEKK2 WT-MEK5 96.0 and MEKK2mut PB1 HTS -5.0.
`CCOC(=O)N1CCN(Cc2c(F)cccc2Cl)CC1` gave Beta2AR agonist 3.1, ATG4B inhibitor 3.1, MEKK3 PB1 HTS 75.0, Dynein cargo inh 0.0124, MEKK2 WT-MEK5 88.0 and MEKK2mut PB1 HTS -7.0.
`CCn1c(SCC(=O)c2ccc(NC(C)=O)c(OC)c2)nnc1-c1ccc(NS(C)(=O)=O)cc1` gave Beta2AR agonist -0.5, ATG4B inhibitor 4.3, MEKK3 PB1 HTS 105.0, Dynein cargo inh 0.0834, MEKK2 WT-MEK5 102.0 and MEKK2mut PB1 HTS -1.0.
`CCc1cc(C(=O)Nc2cc(S(=O)(=O)N3CCOCC3)ccc2N2CCN(CC)CC2)sc1C` gave Beta2AR agonist 5.1 and ATG4B inhibitor -14.3.
For CC1(C)Cc2c(sc3c2c(=N)n(Cc2ccco2)c(=O)n3CC(=O)Nc2cccc(Cl)c2)CO1 the results were Beta2AR agonist 2.1, ATG4B inhibitor 52.5*, MEKK3 PB1 HTS 109.0, Dynein cargo inh -0.545, MEKK2 WT-MEK5 98.0, MEKK2mut PB1 HTS 1.0 and PLA2 counter 59.6*.
Cc1cccc(-n2cnc3cc(C(=O)N4CCc5ccccc54)ccc32)c1 was read as Beta2AR agonist -7.8, ATG4B inhibitor 62.3*, MEKK3 PB1 HTS 93.0, Dynein cargo inh -0.0368, MEKK2 WT-MEK5 99.0, MEKK2mut PB1 HTS -2.0 and PLA2 counter 63.7*.
CO/N=C(\c1nonc1N)N1CCN(c2ccc([N+](=O)[O-])cc2Cl)CC1 was read as Beta2AR agonist -6.4, ATG4B inhibitor -8.2, MEKK3 PB1 HTS 100.0, Dynein cargo inh 0.215, MEKK2 WT-MEK5 98.0 and MEKK2mut PB1 HTS -1.0.
CCCCC1(Cc2ccc(OC)c([N+](=O)[O-])c2)C(=O)N(c2ccccc2)N(c2ccccc2)C1=O was read as Beta2AR agonist -3.9, ATG4B inhibitor -6.3, MEKK3 PB1 HTS 113.0, Dynein cargo inh 0.723, MEKK2 WT-MEK5 107.0 and MEKK2mut PB1 HTS 4.0.
`COc1ccc(Nc2cc(C(=O)N3CCc4ccccc4C3)c3ccccc3n2)c(OC)c1` gave Beta2AR agonist 12.5, ATG4B inhibitor 67.7*, MEKK3 PB1 HTS 94.0, Dynein cargo inh -0.283, MEKK2 WT-MEK5 84.0, MEKK2mut PB1 HTS -7.0 and PLA2 counter 81.5*.
COC(=O)c1oc2ccc(Br)cc2c1-n1cccc1 was read as Beta2AR agonist 4.6, ATG4B inhibitor 5.3, MEKK3 PB1 HTS 100.0, Dynein cargo inh -0.551, MEKK2 WT-MEK5 99.0 and MEKK2mut PB1 HTS 7.0.
For O=Cc1ccc(OCc2cccc(C(F)(F)F)c2)cc1O the results were Beta2AR agonist -2.4, ATG4B inhibitor 56.6*, MEKK3 PB1 HTS 105.0, Dynein cargo inh 0.778, MEKK2 WT-MEK5 100.0, MEKK2mut PB1 HTS -7.0 and PLA2 counter 77.3*.
Cc1nn(-c2ccccc2)c(N)c1N=Nc1ccc(Cl)cc1 was read as Beta2AR agonist 2.5, ATG4B inhibitor 80.7*, MEKK3 PB1 HTS 109.0, Dynein cargo inh -0.42, MEKK2 WT-MEK5 104.0, MEKK2mut PB1 HTS 0.0 and PLA2 counter 88.8*.
CN1CCS/C1=C/C=C1\SC(=S)N(CC(=O)O)C1=O was read as Beta2AR agonist 5.4, ATG4B inhibitor -18.9, MEKK3 PB1 HTS 68.0, Dynein cargo inh 0.501, MEKK2 WT-MEK5 67.0 and MEKK2mut PB1 HTS -15.0.
`CN(C)/C=C1\NC(=S)N(c2ccccc2)C1=O` gave Beta2AR agonist -0.7, ATG4B inhibitor -5.2, MEKK3 PB1 HTS 104.0, Dynein cargo inh 0.871, MEKK2 WT-MEK5 100.0 and MEKK2mut PB1 HTS 9.0.
Screening Cc1ccc(C)c(CN2CCN(c3ncccn3)CC2)c1 returned Beta2AR agonist -2.1, ATG4B inhibitor 7.3, MEKK3 PB1 HTS 100.0, MEKK2 WT-MEK5 104.0 and MEKK2mut PB1 HTS 3.0.
COc1cc(OC)cc(-c2nnc(Nc3nc4c(F)cccc4s3)o2)c1 was read as Beta2AR agonist 3.9, ATG4B inhibitor 56.7*, MEKK3 PB1 HTS 80.0, Dynein cargo inh 0.415, MEKK2 WT-MEK5 86.0, MEKK2mut PB1 HTS -13.0, ATG4B conf 51.0* and PLA2 counter 11.3.
For Cc1ccc(C(=O)Oc2cccc(NC(=O)c3ccccc3)c2)cc1C the results were Beta2AR agonist 3.1, ATG4B inhibitor 48.8*, MEKK3 PB1 HTS 93.0, Dynein cargo inh 0.404, MEKK2 WT-MEK5 93.0, MEKK2mut PB1 HTS -2.0 and PLA2 counter 59.0*.
Screening O=C1NN(c2ccc(F)c(Cl)c2)C(=O)/C1=C\c1cccc(OC(=O)c2cccs2)c1 returned Beta2AR agonist 1.5, ATG4B inhibitor 60.2*, MEKK3 PB1 HTS 107.0, Dynein cargo inh -0.579, MEKK2 WT-MEK5 108.0, MEKK2mut PB1 HTS 9.0 and PLA2 counter 57.4*.
For COc1ccccc1C(=O)NC(=O)COc1ccc([N+](=O)[O-])cc1 the results were Beta2AR agonist -2.2 and ATG4B inhibitor -2.1.
`COC(=O)c1ccc(OCC(=O)NC2CCCCCC2)cc1` gave Beta2AR agonist 9.1, ATG4B inhibitor -4.6, MEKK3 PB1 HTS 107.0, MEKK2 WT-MEK5 109.0 and MEKK2mut PB1 HTS 11.0.
Screening CN(Cc1ccc(F)cc1)C(=O)COc1ccccc1-c1ccccc1 returned Beta2AR agonist -2.7, ATG4B inhibitor 48.1*, MEKK3 PB1 HTS 109.0, Dynein cargo inh 1.9, MEKK2 WT-MEK5 118.0, MEKK2mut PB1 HTS 15.0 and PLA2 counter 48.4.
